Sampled rows, rich in hits. Any-hit rate of the full collection: about 2.5%.
ABHD5 PLIN5 PPI – ABHD5-PLIN5 protein interaction inhibition; Q00G26+Q8WTS1; Split G. princeps luciferase complementation, luminescence, 4 h; inhibition, % at 4 µM; 360,000 compounds, 0.78% hits;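 active = inhibition above the mean inhibition across every tested compound plus 3 SD, cut at about 22% in these data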
SENP1 FRET inh – blocks the human SENP1 SUMO protease catalytic domain. Q9P0U3. recombinant SENP1 catalytic domain, CyPet-SUMO1-YPet FRET cleavage. inhibition, % at 10 µM. 360,000 compounds, 0.21% hits. AID 624204;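 active = inhibition at least 30% at 10 µM, raw YFP signal under a set limit, fluorescence ratio 0.5 to 1.5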
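Material: hSENP1 catalytic domain, recombinant; medium: Tris pH 8 with BME, BSA, NP40 and catalase; compound: single concentration of 10 µM compound, 0.5% DMSO final; technique: FRET read of cyan and yellow fluorescence; timing: 50 min enzyme reaction, room temperature, light-protected; reagent: SFCypet-SUMO1-SFYpet substrate at 25 nM; control set: no-enzyme low, enzyme-DMSO high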
GRK2 inh – inhibitors of human GRK2 displacing RNA aptamer | P25098 | bead flow cytometry, FAM-aptamer displacement from GRK2 | inhibition of aptamer binding, % at 10 µM | 330,000 compounds, 0.59% hits | AID 488847;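 active = inhibition of aptamer binding above 40%, roughly 3 SD of noise, on plates passing a quality check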;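 also: median bead fluorescence of bound FAM aptamer so fluorescent compounds give negative values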
Target sequence (P25098 whole entry, looked up): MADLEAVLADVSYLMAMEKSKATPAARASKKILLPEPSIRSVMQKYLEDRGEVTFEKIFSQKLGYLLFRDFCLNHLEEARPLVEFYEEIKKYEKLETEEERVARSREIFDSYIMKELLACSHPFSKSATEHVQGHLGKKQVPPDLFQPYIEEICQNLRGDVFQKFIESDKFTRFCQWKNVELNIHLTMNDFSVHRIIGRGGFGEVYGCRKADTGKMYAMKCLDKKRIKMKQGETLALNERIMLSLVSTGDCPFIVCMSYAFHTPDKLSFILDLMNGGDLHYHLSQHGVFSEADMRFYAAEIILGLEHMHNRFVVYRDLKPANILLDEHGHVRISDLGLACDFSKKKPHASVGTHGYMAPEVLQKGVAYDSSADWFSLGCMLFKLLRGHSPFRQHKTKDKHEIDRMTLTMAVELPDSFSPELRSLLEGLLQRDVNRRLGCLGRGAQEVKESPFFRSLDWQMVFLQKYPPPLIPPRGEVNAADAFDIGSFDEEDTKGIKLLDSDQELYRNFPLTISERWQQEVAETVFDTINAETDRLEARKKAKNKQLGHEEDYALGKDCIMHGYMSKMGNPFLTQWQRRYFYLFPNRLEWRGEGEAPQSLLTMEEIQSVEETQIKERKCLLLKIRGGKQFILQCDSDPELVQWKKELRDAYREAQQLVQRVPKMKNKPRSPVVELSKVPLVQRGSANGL
B2AR ag – agonists of human beta-2 adrenergic receptor inducing internalization; Am2.2-beta2AR cells, FAP receptor internalization, flow cytometry; response, % (test concentration not listed); 340,000 compounds, 0.43% hits;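 active = response above a set limit, near 3 SD of response in nonfluorescent compounds, cut at about 42% in these data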
NadD inh – blocks S. aureus nicotinate mononucleotide adenylyltransferase | inhibition, % at 20 µM | AID 602399 | purified NadD enzyme, colorimetric absorbance read-out | 360,000 compounds, 0.78% hits; in the data active = inhibition above about 26%
Each line names hits and unclear results; the compound was inactive in the other large screens.

CC1(C)Cc2c(cnn2-c2cccc(F)c2)C(NC(=O)CCc2cnccn2)C1 (centres undefined)	none
O=C(O)c1cc(Nc2cc(Cl)c3nonc3c2[N+](=O)[O-])ccc1O	ABHD5 PLIN5 PPI 22.9
Cc1cc(NC(=O)CSc2nc(-c3cccnc3)ccc2C#N)no1	none
CCn1nc(C)c(CNC(=O)Nc2ccc3c(c2)OCO3)c1C	none
O=C1/C(=C/c2ccc(O)c([N+](=O)[O-])c2)SC(=S)N1Cc1ccccc1	SENP1 FRET inh 38
O=C(Nc1cccc(C(F)(F)F)c1)c1cc[n+]([O-])cc1	none
CCOC(=O)/C(=C\c1cccnc1)C(=O)c1cc(C(C)=O)c(Nc2ccccc2)s1	ABHD5 PLIN5 PPI 90, B2AR ag 104
NC(=O)c1cc(S(=O)(=O)NCc2cccs2)cs1	none
CCc1ccc(N(CC(=O)N2CCCC2)S(C)(=O)=O)cc1	none (no result: GRK2 inh, B2AR ag)
CCOc1cc(/C=C2/SC(=S)NC2=O)ccc1OC(=O)c1ccco1	SENP1 FRET inh 75
O=C(O)CCN1C(=O)/C(=C\c2cccc(OCc3ccccc3)c2)SC1=S	none
O=[N+]([O-])c1cccc(S(=O)(=O)N2CCN(c3ccccn3)CC2)c1	none
O=C(Nc1ccc2nc(-c3ccco3)c(-c3ccco3)nc2c1)NC1CC1	ABHD5 PLIN5 PPI 26, NadD inh 28 (no result: GRK2 inh)
Cc1nn(CC(=O)Nc2ccc3c(c2)nc(CCN2CCCCC2)n3C)c(=O)c2ccccc12	none
O=C(C1CCCCC1)N1CCN(C(=O)C2CCCCC2)CC1	none
Cc1cc(F)ccc1S(=O)(=O)N1CCCOC1CNC(=O)C(=O)NCc1ccc2c(c1)OCO2 (centres undefined)	none
Cc1ccc(C)c(NC(=O)C2CCCN(c3cnccn3)C2)c1 (centres undefined)	none
Cc1ccccc1-n1nc(C)c2c(C(=O)NN)cc(-c3ccncc3)nc21	none
COC(=O)[C@H](Cc1ccccc1)NC(=O)N1CCN(c2ccccc2)CC1	none
CC(C)NC(=O)C1Cc2c(-c3ccccc3Oc3ccccc3)ccnc2O1 (centres undefined)	none (no result: GRK2 inh, B2AR ag)
CC(=O)c1cccc(OCC(=O)N(C)CC(=O)NCc2ccco2)c1	GRK2 inh 86
CCN(CC)C(=O)[C@H]1C[C@H](CC(=O)NCc2ccc(OC)c(OC)c2)C(=O)N2CCc3c([nH]c4cc(-c5ccco5)ccc34)[C@]12C	ABHD5 PLIN5 PPI 23
C/C=C(\C)C(=O)OC1[C@H](OC(C)=O)C2(CO)C(CC1(C)C)C1=CCC3C4(C)CCC(O[C@@H]5O[C@H](C(=O)O)[C@@H](O[C@@H]6O[C@H](CO)[C@@H](O)[C@H](O)[C@H]6O)[C@H](O)[C@H]5O[C@H]5O[C@H](CO)[C@@H](O)[C@H](O)[C@H]5O)[C@](C)(CO)C4CCC3(C)[C@]1(C)C[C@H]2O (some centres undefined)	B2AR ag 61 (no result: GRK2 inh)
CC(=O)N1CCN(c2nc(N)c(C#N)c(CC#N)c2C#N)CC1	none
O=C1OC2(c3ccccc31)c1cc(I)c(O)c(I)c1Oc1c2cc(I)c(O)c1I	GRK2 inh 76 (no result: ABHD5 PLIN5 PPI, SENP1 FRET inh, B2AR ag, NadD inh)
COCCCN1C(=O)C(CC(=O)NCCc2ccccn2)CC(C(=O)N2CCOCC2)=C1C (centres undefined)	none (no result: GRK2 inh, B2AR ag)
CS(=O)c1nc(-c2ccc(Br)cc2)cc(-c2ccccc2)c1C#N (centres undefined)	B2AR ag 99
CCOC(=O)N1CCN(C(=O)C[C@@H]2C[C@@]3(C(=O)OCC)CCCC=C3N(Cc3ccc(Cl)cc3Cl)C2=O)CC1	none (no result: GRK2 inh, B2AR ag)
CCOc1ccc(N/C=C/C(=O)c2ccc(OC)cc2)c([N+](=O)[O-])c1	SENP1 FRET inh 37
O=C(NN1C(=O)/C(=C/c2ccc(O)c([N+](=O)[O-])c2)SC1=S)c1ccccc1Cl	SENP1 FRET inh 32
CC1CC(=O)c2c(cc3c(-c4c(O)cc(O)c5c(O)c6c(cc45)OC(C)CC6=O)c(O)cc(O)c3c2O)O1 (centres undefined)	SENP1 FRET inh 70
COc1ccccc1C(=O)NCC(=O)OCC(=O)N1CC(C)OC(C)C1 (centres undefined)	none (no result: GRK2 inh)
CCN(CC)C(=O)c1ncn2c1c(=O)[nH]c1ccccc12	none (no result: GRK2 inh, B2AR ag)
C[C@@H](c1ccccc1)N1C[C@H]2CCCN2c2cc(Br)ccc2S1(=O)=O	GRK2 inh 41
O=C(COc1ccccc1)N=C1SC2CS(=O)(=O)CC2N1c1cccc(F)c1 (centres undefined)	B2AR ag 48
O=C(O)/C=C/C(=O)Nc1ccc(Oc2ccccc2)cc1	none
CCOC(=O)C1=NN(C(C)=O)C2(CC(=O)N(c3cc(C)cc(C)c3)C2=O)C1 (centres undefined)	GRK2 inh 100
NC(=S)n1[nH]c(-c2ccc([N+](=O)[O-])cc2)c(N=Nc2cccc(Cl)c2)c1=O	NadD inh 93 (no result: GRK2 inh)
COc1ccc(C(=O)Nc2ccc(-c3ccc(C)o3)cc2)cc1S(=O)(=O)N1CCOCC1	ABHD5 PLIN5 PPI 22
COc1ccc(Br)cc1/C=N/NC(=O)c1ccc(OC)c(OC)c1	none
CCOC(=O)c1cc([N+](=O)[O-])c([N+](=O)[O-])cc1NC(C)=O	B2AR ag 74
CCOC(=O)c1c2ccc(OCC(=O)NN)cc2n2ccccc12	none
Cc1ccc(/C=N/Nc2ccnc3cc(Cl)ccc23)c(C)c1	none
CN(C)c1ccc(/C=C/C=C2/SC(=S)N(c3ccccc3)C2=O)cc1	SENP1 FRET inh 72, NadD inh 43
CC(C)C[C@@H](CN1CCCC1CN1C(=S)NC[C@@H]1Cc1ccc(O)cc1)N1C[C@H](Cc2ccccc2)N(CC2CCCCCC2)C1=S (some centres undefined)	none (no result: GRK2 inh)
CCc1ccc(OCC(=O)N/N=C/c2cc([N+](=O)[O-])ccc2N2CCCCCC2)cc1	none
COc1ccc([N+](=O)[O-])cc1C1NN=C(c2ccccc2O)S1 (centres undefined)	NadD inh 35
O=C(Cn1c(NCCCCl)nc2ccccc21)c1ccccc1	none
O=C(O)c1cccc2cccc(-c3c4ccc(=O)c(O)c-4oc4c(O)c(O)ccc34)c12	NadD inh 83 (no result: GRK2 inh)
Cc1ccc(CSc2nnc(SCC(=O)N/N=C/C=C/c3ccco3)s2)cc1	GRK2 inh 83
O=C(NN1C(=O)/C(=C/C=C/c2ccccc2)SC1=S)c1ccncc1	NadD inh 34
COCCCn1c(C(=O)N2CC(C)OC(C)C2)cc2c(=O)n3ccccc3nc21 (centres undefined)	none
Cc1nc(SCC(=O)c2ccccc2)c(C#N)c(-c2ccco2)c1C(=O)NCc1ccco1	ABHD5 PLIN5 PPI 37.5
COc1ccc(-c2c(-c3ccc(OC)nc3)c3ccccc3n2C)cc1	none
CCCCOc1ccc(/C=C/C(=O)OCC(=O)N2CC(=O)Nc3ccccc32)cc1OCC	B2AR ag 44.4
CCOC(=O)COc1ccccc1/C=C\[N+](=O)[O-]	ABHD5 PLIN5 PPI 62.2, B2AR ag 51.4
C[C@H]1CN([C@@H](C)CO)C(=O)Cc2cc(NC(=O)CCC(F)(F)F)ccc2O[C@H]1CN(C)CC1CC1	none
CCCCCCc1cc2cc(C(=O)OCC)c(=O)oc2cc1O	none
Cc1cc(=O)oc2cc(OC(C)C)ccc12	none
CN(C)c1ccc(N/C=C/C(=O)c2ccco2)cc1	SENP1 FRET inh 71
Clc1ccc(C2[C@H]3CN(CC4CCCCC4)[C@H](c4ccccc4)C34CC2(c2ccccc2)C4)cn1 (some centres undefined)	none
COc1ccc(OC)c(C2CC(=O)N3CN(c4cccc(Cl)c4C)CSC3=C2C#N)c1 (centres undefined)	NadD inh 32

From PubChem
